Test results: ChEMBL document CHEMBL5154895, “Mechanistic Studies and In Vivo Efficacy of an Oxadiazole-Containing Antibiotic” (J Med Chem, 2022)
The source made the active and inactive calls.

Key:
Staphylococcus aureus [1] = experiment: Upregulation of thiol reductase thioredoxin expression in Staphylococcus aureus measured after 2 hrs by LC-MS/MS analysis; type: functional
In short: (§1)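 S. aureus ATCC 25923 at OD600 0.6 exposed to compound or DMSO control for 2 h at 37°C, normalized to OD600 1.1 and PBS-washed. Cells were pressure-cycling lysed in 100 mM ammonium bicarbonate, and 50 μg protein was acetone-precipitated, reduced and alkylated, then Trypsin/Lys-C digested and C18-desalted. About 1 μg peptides went to LC-MS/MS. Label-free quantitation kept proteins present in all 3 samples, filtered at p <0.05.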

Staphylococcus aureus [2] = experiment: Antibacterial activity against vancomycin-resistant Staphylococcus aureus 10 assessed as inhibition of bacterial growth incubated for 18 to 20 hrs by broth microdilution method; type: functional; conditions: time 18-20 hrs
In short: (§2)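 Broth microdilution per CLSI. Inoculum was set to 0.5 McFarland and diluted in CAMHB to about 5×10^5 CFU/mL. Serial dilutions of agent were incubated aerobically at 37 °C for 18–20 h. MIC was read visually as the lowest concentration with complete growth inhibition.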

Staphylococcus aureus [3] = experiment: Downregulation of EsxA protein expression in Staphylococcus aureus assessed as log2 of fold change in protein level measured after 2 hrs by LC-MS/MS analysis relative to control; type: functional
In short: (§3)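 S. aureus ATCC 25923 at OD600 0.6 was treated with compound or DMSO for 2 h at 37 °C, normalised to OD600 1.1, and washed in PBS. Cells were pressure-lysed in 100 mM ammonium bicarbonate, then acetone-precipitated, reduced with DTT, alkylated with iodoacetamide, and digested with trypsin/Lys-C. Peptides were desalted and run on LC-MS/MS. Label-free quantitation used proteins present in all 3 samples, filtered at p<0.05 against DMSO.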

Staphylococcus aureus [4] = experiment: Downregulation of MtaB protein expression in Staphylococcus aureus assessed as log2 of fold change in protein level measured after 2 hrs by LC-MS/MS analysis relative to control; type: functional; in short: as §3
Staphylococcus aureus [5] = experiment: Upregulation of 23S rRNA (pseudouridine(1915)-N(3))-methyltransferase RImH expression in Staphylococcus aureus measured after 2 hrs by LC-MS/MS analysis; type: functional; in short: as §1
Staphylococcus aureus [6] = experiment: Downregulation of threonine synthase protein expression in Staphylococcus aureus measured after 2 hrs by LC-MS/MS analysis; type: functional; in short: as §1
Staphylococcus aureus [7] = experiment: Downregulation of LukD protein expression in Staphylococcus aureus assessed as log2 of fold change in protein level measured after 2 hrs by LC-MS/MS analysis relative to control; type: functional; in short: as §3
Mus musculus [8] = experiment: Acceleration of wound healing in methicillin-resistant Staphylococcus aureus USA300 infected Balb/c mouse model assessed as reduction in TNF-alpha level in skin wounds administered topically twice daily 2 days post infection and measured after 5 days post compound treatment; type: functional, organism-based; conditions: time 5.0 day
In short: (§4)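 Mice had two 6-mm dorsal excisional wounds, each infected with 20 μL of 4.2×10^9 CFU/mL MRSA USA300 and covered with Tegaderm. Treatment began 2 days after infection (n=5 per group): 2% compound in petroleum jelly applied topically twice daily for 5 days. Right-wound homogenates in PBS were centrifuged, supernatants pooled per group, and protein normalised by BCA. Cytokines were measured by mouse cytokine array (pg/mL).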

Staphylococcus aureus [9] = experiment: Downregulation of peptidase protein expression in Staphylococcus aureus measured after 2 hrs by LC-MS/MS analysis; type: functional; in short: as §1
Staphylococcus aureus [10] = experiment: Upregulation of ribonuclease HIII expression in Staphylococcus aureus measured after 2 hrs by LC-MS/MS analysis; type: functional; in short: as §1
Staphylococcus aureus [11] = experiment: Downregulation of PTS mannose transporter subunit IIABC protein expression in Staphylococcus aureus measured after 2 hrs by LC-MS/MS analysis; type: functional; in short: as §3
Staphylococcus aureus [12] = experiment: Downregulation of MAP domain-containing protein expression in Staphylococcus aureus measured after 2 hrs by LC-MS/MS analysis; type: functional; in short: as §3
Staphylococcus aureus [13] = experiment: Downregulation of aureolysin protein expression in Staphylococcus aureus measured after 2 hrs by LC-MS/MS analysis; type: functional; in short: as §3
Staphylococcus aureus [14] = experiment: Downregulation of Nuc protein expression in Staphylococcus aureus assessed as log2 of fold change in protein level measured after 2 hrs by LC-MS/MS analysis relative to control; type: functional; in short: as §3
[15] = Toxicity in Balb/c mouse infected with methicillin-resistant Staphylococcus aureus USA300 assessed as necrosis administered topically twice daily 2 days post infection and measured after 5 days post compound treatment by H and E staining based histopathological analysis; conditions: in vivo, topical_or_ocular, 120 h, time 5 day
In short: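 MRSA USA300-infected punch wounds in mice, n=5. Topical 2% agent or petroleum jelly vehicle twice daily from day 2 for 5 days. The left wound was formalin-fixed, cut into 4-μm sections and H&E-stained. Whole slides were scanned and assessed by a board-certified veterinary pathologist for necrosis, inflammation, haemorrhage and related features.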

HaCaT = experiment: Cytotoxicity against human HaCaT cells assessed as reduction in cell viability measured upto 64 ug/ml incubated for 2 hrs by MTS assay; type: toxicity, cell-based; conditions: dose < 64 µg/ml
In short: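 Human keratinocytes exposed to compound at 16, 32, 64 and 128 μg/mL in sextuplicate for 2 hours at 37 °C with 5% CO2. DMSO served as the baseline control. MTS reagent added, then 3 h further incubation, and absorbance read at OD490.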

Staphylococcus aureus [16] = experiment: Downregulation of 50S rRNA methyltransferase protein expression in Staphylococcus aureus measured after 2 hrs by LC-MS/MS analysis; type: functional; in short: as §3
Staphylococcus aureus [17] = experiment: Upregulation of heme uptake system protein IsdE expression in Staphylococcus aureus measured after 2 hrs by LC-MS/MS analysis; type: functional; in short: as §1
Staphylococcus aureus [18] = experiment: Downregulation of SarR protein expression in Staphylococcus aureus assessed as log2 of fold change in protein level measured after 2 hrs by LC-MS/MS analysis relative to control; type: functional; in short: as §3
Staphylococcus aureus [19] = experiment: Downregulation of protein EssC expression in Staphylococcus aureus measured after 2 hrs by LC-MS/MS analysis; type: functional; in short: as §1
Staphylococcus aureus [20] = experiment: Antibacterial activity against vancomycin-resistant Staphylococcus aureus 12 assessed as inhibition of bacterial growth incubated for 18 to 20 hrs by broth microdilution method; type: functional; conditions: time 18-20 hrs; in short: as §2
Staphylococcus aureus [21] = experiment: Downregulation of signal peptidase II protein expression in Staphylococcus aureus measured after 2 hrs by LC-MS/MS analysis; type: functional; in short: as §1
Staphylococcus aureus [22] = experiment: Downregulation of AdhE protein expression in Staphylococcus aureus assessed as log2 of fold change in protein level measured after 2 hrs by LC-MS/MS analysis relative to control; type: functional; in short: as §3
Mus musculus [23] = experiment: Acceleration of wound healing in methicillin-resistant Staphylococcus aureus USA300 infected Balb/c mouse model assessed as reduction in IL-1beta level in skin wounds administered topically twice daily 2 days post infection and measured after 5 days post compound treatment; type: functional, organism-based; conditions: time 5.0 day; in short: as §4
Staphylococcus aureus [24] = experiment: Upregulation of DUF4930 domain-containing protein expression in Staphylococcus aureus measured after 2 hrs by LC-MS/MS analysis; type: functional; in short: as §1
Staphylococcus aureus [25] = experiment: Upregulation of Bsh protein expression in Staphylococcus aureus assessed as log2 of fold change in protein level measured after 2 hrs by LC-MS/MS analysis relative to control; type: functional; in short: as §1
Staphylococcus aureus [26] = experiment: Upregulation of GpmA protein expression in Staphylococcus aureus assessed as log2 of fold change in protein level measured after 2 hrs by LC-MS/MS analysis relative to control; type: functional; in short: as §1
Staphylococcus aureus [27] = experiment: Downregulation of CarB protein expression in Staphylococcus aureus assessed as log2 of fold change in protein level measured after 2 hrs by LC-MS/MS analysis relative to control; type: functional; in short: as §3

CC1CC(C)CN(S(=O)(=O)c2ccc(C(=O)Nc3nnc(-c4ccc(C(F)(F)F)cc4)o3)cc2)C1 (stereo not drawn)
-5.1: log2FC (Staphylococcus aureus [14])
Non-Toxic: Activity (HaCaT)
3.6: log2FC (Staphylococcus aureus [25])
2.2: log2FC (Staphylococcus aureus [26])
Toxic: Activity [15]
active: Activity (Staphylococcus aureus [1]) | Activity (Staphylococcus aureus [5]) | Activity (Staphylococcus aureus [6]) | Activity (Mus musculus [8]) | Activity (Staphylococcus aureus [9]) | Activity (Staphylococcus aureus [10]) | Activity (Staphylococcus aureus [11]) | Activity (Staphylococcus aureus [12]) | Activity (Staphylococcus aureus [13]) | Activity (Staphylococcus aureus [16]) | Activity (Staphylococcus aureus [17]) | Activity (Staphylococcus aureus [19]) | Activity (Staphylococcus aureus [21]) | Activity (Mus musculus [23]) | Activity (Staphylococcus aureus [24])
-2: log2FC (Staphylococcus aureus [3]) | log2FC (Staphylococcus aureus [4]) | log2FC (Staphylococcus aureus [7]) | log2FC (Staphylococcus aureus [18]) | log2FC (Staphylococcus aureus [27])
-2.5: log2FC (Staphylococcus aureus [22])
0.25 µg/mL: MIC (Staphylococcus aureus [2]) | MIC (Staphylococcus aureus [20])
